Source: ChEMBL document CHEMBL1153856, “Synthesis and spectral characterization of a new class of N-(N-methylpiperazinoacetyl)-2,6-diarylpiperidin-4-ones: antimicrobial, analgesic and antipyretic studies” (2009)
≈ marks a conversion by molar mass, not a printed value.

Columns and labels:
Format in all cases: functional
Staphylococcus aureus = experiment: Antimicrobial activity against Staphylococcus aureus after 24 hrs by twofold serial dilution method
Outline: (§1)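 Twofold serial broth dilution in nutrient broth at pH 7.4 ± 0.2. Compound stocks were 1 mg/mL in DMSO, diluted 1:5 into seeded broth, then six serial dilutions. Inocula came from 24 h nutrient-agar cultures, final 10⁵ cfu/mL. Incubation was 37 ± 1 °C for 24 h, with growth and solvent controls. MIC was read visually; ciprofloxacin was the standard.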

Escherichia coli = experiment: Antimicrobial activity against Escherichia coli after 24 hrs by twofold serial dilution method; outline: as §1
Pseudomonas aeruginosa = experiment: Antimicrobial activity against Pseudomonas aeruginosa after 24 hrs by twofold serial dilution method; outline: as §1
[1] = system: Salmonella enterica subsp. enterica serovar Typhi str. CT18; experiment: Antimicrobial activity against Salmonella typhi after 24 hrs by twofold serial dilution method; outline: as §1
Klebsiella pneumoniae = experiment: Antimicrobial activity against Klebsiella pneumoniae after 24 hrs by twofold serial dilution method; outline: as §1
Candida albicans = experiment: Antimicrobial activity against Candida albicans after 72 to 96 hrs by twofold serial dilution method
Outline: (§2)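 Twofold serial broth dilution in Sabouraud dextrose broth at pH 5.6. Spores came from 1–7-day Sabouraud agar slants, final inoculum 1.1–1.5 × 10² cfu/mL. Compound stocks were 1 mg/mL in DMSO, diluted 1:5 into seeded broth, then six serial dilutions. Incubation was 28 ± 1 °C for 72–96 h, with growth and solvent controls. MIC was read visually; amphotericin B was the standard.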

Rhizopus = experiment: Antimicrobial activity against Rhizopus sp. after 72 to 96 hrs by twofold serial dilution method; outline: as §2
Aspergillus niger = experiment: Antimicrobial activity against Aspergillus niger after 72 to 96 hrs by twofold serial dilution method; outline: as §2
Aspergillus flavus = experiment: Antimicrobial activity against Aspergillus flavus after 72 to 96 hrs by twofold serial dilution method; outline: as §2
Mus musculus [2] = experiment: Analgesic activity in albino mouse assessed as inhibition of acetic acid-induced writhing response at 30 mg/kg, po administered 1 hr prior to acetic acid challenge relative to control
Outline: (§3)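 Albino mice of both sexes, 20–25 g, n = 6 per group. Doses of 30, 60 or 90 mg/kg were given orally as suspensions in 1% sodium CMC. 1 h later, 1% acetic acid in normal saline (10 mL/kg) was injected ip. Complete extension of either hind limb counted as a writhe. Counting started 5 min after injection and ran 30 min. Results are % inhibition = [1 − T/C] × 100 versus vehicle controls, mean ± SEM.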

Mus musculus [3] = experiment: Analgesic activity in albino mouse assessed as inhibition of acetic acid-induced writhing response at 60 mg/kg, po administered 1 hr prior to acetic acid challenge relative to control; outline: as §3
Mus musculus [4] = experiment: Analgesic activity in albino mouse assessed as inhibition of acetic acid-induced writhing response at 90 mg/kg, po administered 1 hr prior to acetic acid challenge relative to control; outline: as §3
Rattus norvegicus [5] = experiment: Antipyretic activity against brewer's yeast-induced hyperthermia in Wistar rat assessed as change in rectal temperature at 30 mg/kg, po after 30 mins
Outline: (§4)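 Wistar rats of both sexes, 200–250 g, received brewer's yeast in normal saline sc. Rectal temperature was taken with a digital thermometer (precision 0.1 °C). At 18 h, rats whose temperature had risen 0.3–0.5 °C were selected. Test compounds (30 or 60 mg/kg) or indomethacin (5 mg/kg) were given orally in 1% CMC; controls received vehicle only. Temperature was measured at 30, 60, 90, 120 and 150 min, mean ± SEM.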

Rattus norvegicus [6] = experiment: Antipyretic activity against brewer's yeast-induced hyperthermia in Wistar rat assessed as change in rectal temperature at 30 mg/kg, po after 60 mins; outline: as §4
Rattus norvegicus [7] = experiment: Antipyretic activity against brewer's yeast-induced hyperthermia in Wistar rat assessed as change in rectal temperature at 30 mg/kg, po after 90 mins; outline: as §4
Rattus norvegicus [8] = experiment: Antipyretic activity against brewer's yeast-induced hyperthermia in Wistar rat assessed as change in rectal temperature at 30 mg/kg, po after 120 mins; outline: as §4
Rattus norvegicus [9] = experiment: Antipyretic activity against brewer's yeast-induced hyperthermia in Wistar rat assessed as change in rectal temperature at 30 mg/kg, po after 150 mins; outline: as §4
Rattus norvegicus [10] = experiment: Antipyretic activity against brewer's yeast-induced hyperthermia in Wistar rat assessed as change in rectal temperature at 60 mg/kg, po after 30 mins; outline: as §4
Rattus norvegicus [11] = experiment: Antipyretic activity against brewer's yeast-induced hyperthermia in Wistar rat assessed as change in rectal temperature at 60 mg/kg, po after 60 mins; outline: as §4
Rattus norvegicus [12] = experiment: Antipyretic activity against brewer's yeast-induced hyperthermia in Wistar rat assessed as change in rectal temperature at 60 mg/kg, po after 90 mins; outline: as §4
Rattus norvegicus [13] = experiment: Antipyretic activity against brewer's yeast-induced hyperthermia in Wistar rat assessed as change in rectal temperature at 60 mg/kg, po after 120 mins; outline: as §4
Rattus norvegicus [14] = experiment: Antipyretic activity against brewer's yeast-induced hyperthermia in Wistar rat assessed as change in rectal temperature at 60 mg/kg, po after 150 mins; outline: as §4

| Structure (SMILES) | MIC (Staphylococcus aureus) [µg/mL] | MIC (Escherichia coli) [µg/mL] | MIC (Pseudomonas aeruginosa) [µg/mL] | MIC [1] [µg/mL] | MIC (Klebsiella pneumoniae) [µg/mL] | MIC (Candida albicans) [µg/mL] | MIC (Rhizopus) [µg/mL] | MIC (Aspergillus niger) [µg/mL] | MIC (Aspergillus flavus) [µg/mL] | inhibition in vivo at 30 mg/kg (Mus musculus [2]) [%] | inhibition in vivo at 60 mg/kg (Mus musculus [3]) [%] | inhibition in vivo at 90 mg/kg (Mus musculus [4]) [%] | Activity (Rattus norvegicus [5]) [°C] | Activity (Rattus norvegicus [6]) [°C] | Activity (Rattus norvegicus [7]) [°C] | Activity (Rattus norvegicus [8]) [°C] | Activity (Rattus norvegicus [9]) [°C] | Activity (Rattus norvegicus [10]) [°C] | Activity (Rattus norvegicus [11]) [°C] | Activity (Rattus norvegicus [12]) [°C] | further results |
| --- | --- | --- | --- | --- | --- | --- | --- | --- | --- | --- | --- | --- | --- | --- | --- | --- | --- | --- | --- | --- | --- |
| COc1ccc(C2CC(=O)C(C)C(c3ccc(OC)cc3)N2C(=O)CN2CCN(C)CC2)cc1 (stereo unspecified) | 100 (≈ 215 µM) | 50 (≈ 107 µM) | 50 (≈ 107 µM) | 200 (≈ 430 µM) | 100 (≈ 215 µM) | 25 (≈ 53.7 µM) | 50 (≈ 107 µM) | 100 (≈ 215 µM) | 50 (≈ 107 µM) | 48.2 | 70.3 | 48 | 37.9 | 37.8 | 37.6 | 37.5 | 37.2 | 37.85 | 37.7 | 37.5 | Activity (Rattus norvegicus [13]): 37.3 °C; Activity (Rattus norvegicus [14]): 37.01 °C |
| CC(C)C1C(=O)CC(c2ccccc2)N(C(=O)CN2CCN(C)CC2)C1c1ccccc1 (stereo unspecified) | 200 (≈ 461 µM) | 100 (≈ 231 µM) | 100 (≈ 231 µM) | 50 (≈ 115 µM) | 200 (≈ 461 µM) | 200 (≈ 461 µM) | 50 (≈ 115 µM) | 100 (≈ 231 µM) | 100 (≈ 231 µM) | 5.6 | 18.1 | 2.2 | 38.15 | 38.1 | 38.01 | 38.96 | 38.9 | 38.05 | 38.01 | 38.95 | Activity (Rattus norvegicus [13]): 38.9 °C; Activity (Rattus norvegicus [14]): 38.75 °C |
| O=C(O)c1cn(C2CC2)c2cc(N3CCNCC3)c(F)cc2c1=O [CIPROFLOXACIN] | – | 25 (≈ 75.4 µM) | – | 50 (≈ 151 µM) | 25 (≈ 75.4 µM) | – | – | – | – | – | – | – | – | – | – | – | – | – | – | – | – |
| CC1C(=O)CC(c2ccccc2)N(C(=O)CN2CCN(C)CC2)C1c1ccccc1 (stereo unspecified) | > 200 | 100 (≈ 247 µM) | > 200 | 200 (≈ 493 µM) | 200 (≈ 493 µM) | > 200 | > 200 | 100 (≈ 247 µM) | 100 (≈ 247 µM) | 6.3 | 15.6 | 17.7 | 38.25 | 38.2 | 38.1 | 38.03 | 38.01 | 38.2 | 38.1 | 38.02 | Activity (Rattus norvegicus [13]): 38.01 °C; Activity (Rattus norvegicus [14]): 38.95 °C |
| C[C@@H]1[C@H](O)[C@@H](C)/C=C/C=C/C=C/C=C/C=C/C=C/C=C/[C@H](O[C@@H]2O[C@H](C)[C@@H](O)[C@H](N)[C@@H]2O)C[C@@H]2O[C@](O)(C[C@@H](O)C[C@@H](O)[C@H](O)CC[C@@H](O)C[C@@H](O)CC(=O)O[C@H]1C)C[C@H](O)[C@H]2C(=O)O [AMPHOTERICIN B] | – | – | – | – | – | 25 (≈ 27.1 µM) | 25 (≈ 27.1 µM) | 50 (≈ 54.1 µM) | 50 (≈ 54.1 µM) | – | – | – | – | – | – | – | – | – | – | – | – |
| CC(=O)Oc1ccccc1C(=O)O [ASPIRIN] | – | – | – | – | – | – | – | – | – | 44.8 | 57.9 | 38.6 | – | – | – | – | – | – | – | – | – |
